Experimental data published in ChEMBL document CHEMBL1212873, “Inactivation of protein tyrosine phosphatases by oltipraz and other cancer chemopreventive 1,2-dithiole-3-thiones” (Bioorg Med Chem, 2010).
The source made the active and inactive calls. The rule behind the calls is not given here.

Columns and labels:
[1] = molecular target: T1, Tyrosine-protein phosphatase non-receptor type 1 (Homo sapiens) (UniProt P18031); test: Competitive inhibition of human PTP1B catalytic subunit assessed as enzyme inactivation at 25 uM after 15 mins by spectrophotometry
T1 sequence (whole entry): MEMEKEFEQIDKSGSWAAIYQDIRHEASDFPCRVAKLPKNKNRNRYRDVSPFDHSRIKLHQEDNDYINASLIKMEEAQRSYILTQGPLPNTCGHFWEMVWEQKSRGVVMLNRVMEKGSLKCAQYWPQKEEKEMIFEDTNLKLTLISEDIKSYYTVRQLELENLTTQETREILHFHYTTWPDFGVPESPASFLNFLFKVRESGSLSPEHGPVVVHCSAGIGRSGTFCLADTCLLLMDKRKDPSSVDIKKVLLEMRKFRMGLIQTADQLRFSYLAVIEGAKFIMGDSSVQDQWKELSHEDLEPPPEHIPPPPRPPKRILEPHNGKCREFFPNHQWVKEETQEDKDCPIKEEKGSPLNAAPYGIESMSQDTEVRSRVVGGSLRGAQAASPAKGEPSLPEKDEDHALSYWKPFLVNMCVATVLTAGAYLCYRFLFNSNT
Method in brief: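 Thiol-free PTP1B (12.5 nM final) with compound at 25 µM and 20 mM pNPP in 50 mM Tris, 50 mM bis-Tris, 100 mM sodium acetate, 10 mM DETAPAC, 1% DMF, pH 7.2, 23 °C. Activity loss followed at 410 nm; apparent inactivation rate from first-order fit of progress curves; mean of three experiments.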

[2] = molecular target: T2, Tyrosine-protein phosphatase non-receptor type 11 (Homo sapiens) (UniProt Q06124); test: Irreversible inhibition of SHP2 at 10 to 50 uM in presence of 100 mM dithiothreitol
T2 sequence (whole entry): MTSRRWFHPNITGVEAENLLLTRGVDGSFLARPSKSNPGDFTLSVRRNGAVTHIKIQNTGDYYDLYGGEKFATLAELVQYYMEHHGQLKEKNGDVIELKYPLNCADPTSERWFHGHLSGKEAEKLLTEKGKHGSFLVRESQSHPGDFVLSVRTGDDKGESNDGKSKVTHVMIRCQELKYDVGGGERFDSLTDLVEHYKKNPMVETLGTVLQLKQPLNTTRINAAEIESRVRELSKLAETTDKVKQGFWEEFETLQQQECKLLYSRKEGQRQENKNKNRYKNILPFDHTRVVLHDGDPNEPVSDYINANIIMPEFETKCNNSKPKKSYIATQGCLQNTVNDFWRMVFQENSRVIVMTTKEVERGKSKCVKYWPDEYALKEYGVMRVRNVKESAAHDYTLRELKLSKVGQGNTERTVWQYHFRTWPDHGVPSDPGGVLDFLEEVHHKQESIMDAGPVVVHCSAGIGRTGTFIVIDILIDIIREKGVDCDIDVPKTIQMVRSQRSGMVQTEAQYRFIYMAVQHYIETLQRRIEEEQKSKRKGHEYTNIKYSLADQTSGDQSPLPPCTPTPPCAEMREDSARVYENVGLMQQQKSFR

[3] = molecular target: T1, Tyrosine-protein phosphatase non-receptor type 1 (Homo sapiens); conditions: 50 uM
[4] = molecular target: T1, Tyrosine-protein phosphatase non-receptor type 1 (Homo sapiens); conditions: 50 uM; remark: listed apart in the source
[5] = molecular target: T2, Tyrosine-protein phosphatase non-receptor type 11 (Homo sapiens); conditions: 10 to 50 uM
[6] = molecular target: T1, Tyrosine-protein phosphatase non-receptor type 1 (Homo sapiens); conditions: 2 to 50 uM
[7] = molecular target: T1, Tyrosine-protein phosphatase non-receptor type 1 (Homo sapiens); conditions: 50 uM; remark: listed apart in the source
[8] = molecular target: T1, Tyrosine-protein phosphatase non-receptor type 1 (Homo sapiens); conditions: 2 to 50 uM; remark: listed apart in the source
[9] = molecular target: T1, Tyrosine-protein phosphatase non-receptor type 1 (Homo sapiens); conditions: 2 to 50 uM; remark: listed apart in the source
[10] = molecular target: T2, Tyrosine-protein phosphatase non-receptor type 11 (Homo sapiens); conditions: 10 to 50 uM; remark: listed apart in the source
[11] = molecular target: T1, Tyrosine-protein phosphatase non-receptor type 1 (Homo sapiens); conditions: 50 uM; remark: listed apart in the source
[12] = molecular target: T1, Tyrosine-protein phosphatase non-receptor type 1 (Homo sapiens); conditions: 2 to 50 uM; remark: listed apart in the source
[13] = molecular target: T1, Tyrosine-protein phosphatase non-receptor type 1 (Homo sapiens); conditions: 2 to 50 uM; remark: listed apart in the source
[14] = molecular target: T2, Tyrosine-protein phosphatase non-receptor type 11 (Homo sapiens); conditions: 10 to 50 uM; remark: listed apart in the source

| inhibition [1] | inhibition [2] | inhibition [3] [%] | inhibition [4] [%] | inhibition [5] | inhibition [6] | inhibition [7] | inhibition [8] | inhibition [9] | inhibition [10] | inhibition [11] [%] | inhibition [12] | inhibition [13] | inhibition [14] | Structure (SMILES) |
| --- | --- | --- | --- | --- | --- | --- | --- | --- | --- | --- | --- | --- | --- | --- |
| Active | inactive |  |  |  |  |  |  |  |  |  |  |  |  | S=c1ccss1 |
| Active |  | > 97 | 50 | inactive | tde | inactive | Active | Active | inactive | 70 | Active | Active | Active | Cc1c(-c2cnccn2)ssc1=S |
| Active |  |  |  |  |  |  |  |  |  |  |  |  |  | COc1ccc(-c2cc(=S)ss2)cc1 |
